Activity calls are given as the source filed them. The calls are words filed in the database; no cut-off is given here.
Assays:
NHDF [1] = test: Upregulation of COL1A1 mRNA expression in HDF at 0.28 uM after 48 hrs by RT-PCR analysis relative to control; type: functional, Homo sapiens
Procedure, shortened: (§1)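 Normal human dermal fibroblasts from plastic-surgery biopsies, collagenase-disaggregated, grown in L15 Leibovitz with 10% FBS and penicillin/streptomycin at 37 °C. At 70% confluence refed with medium containing 0.26−0.29, 2.56−2.93 or 25.6−29.3 μM compound for 48 h. Total RNA, oligo-dT RT-PCR, 30 cycles, agarose gel band densitometry normalized to GAPDH. Fold versus basal-medium control, mean ± SD, one-way ANOVA.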

NHDF [2] = test: Upregulation of […] mRNA expression in HDF at 0.28 to 27.9 uM after 48 hrs by RT-PCR analysis relative to control; type: functional, Homo sapiens; procedure, shortened: as §1
NHDF [3] = test: Upregulation of COL5A1 mRNA expression in HDF at 0.28 uM after 48 hrs by RT-PCR analysis relative to control; type: functional, Homo sapiens; procedure, shortened: as §1
NHDF [4] = test: Upregulation of elastin mRNA expression in HDF at 0.28 to 27.9 uM after 48 hrs by RT-PCR analysis relative to control; type: functional, Homo sapiens; procedure, shortened: as §1
NHDF [5] = test: Inhibition of elastin mRNA expression in HDF at 0.28 to 27.9 uM after 48 hrs by RT-PCR analysis; type: functional, cell-based; conditions: Homo sapiens; procedure, shortened: as §1
Escherichia coli = test: Antibacterial activity against Escherichia coli at 0.5 to 8 ug after 18 hrs by agar disc diffusion method; type: functional, organism-based
Procedure, shortened: (§2)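 Bacteria suspended in saline at 10^8 CFU mL−1; 0.1 mL spread on nutrient agar (pH 6.8). Filter-paper disks carrying 8, 4, 2, 1 and 0.5 μg of compound (in DMSO) placed on the plates. Incubated aerobically at 37 °C for 18 h. Inhibition zone measured by caliper. Ampicillin and DMSO disks served as controls.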

Bacillus sp. = test: Antibacterial activity against Bacillus sp. at 0.5 to 8 ug after 18 hrs by agar disc diffusion method; type: functional, organism-based; procedure, shortened: as §2
Candida albicans = test: Antifungal activity against Candida albicans ATCC 10235 at 0.5 to 8 ug after 24 hrs by agar disc diffusion method; type: functional, organism-based
Procedure, shortened: (§3)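 Qualitative disk diffusion on potato dextrose agar. Fungal inoculum at a final 10^5 CFU mL−1. Disks carried 8, 4, 2, 1 and 0.5 μg of compound in DMSO. Incubated aerobically at 37 °C for 24 h. Growth-inhibition zone measured by caliper. Amphotericin B and DMSO disks served as controls.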

Nakaseomyces glabratus = test: Antifungal activity against Candida glabrata CBS 138 at 0.5 to 8 ug after 24 hrs by agar disc diffusion method; type: functional, organism-based; procedure, shortened: as §3
NHDF [6] = test: Upregulation of COL1A1 mRNA expression in HDF at 100 uM after 48 hrs by RT-PCR analysis; type: functional, cell-based; conditions: Homo sapiens
Procedure, shortened: (§4)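 Positive control: ascorbic acid at 100 μM in basal medium (L15 Leibovitz, 10% FBS, antibiotics) added to normal human dermal fibroblasts at 70% confluence, 48 h, 37 °C. Total RNA reverse-transcribed with oligo dT, PCR 30 cycles, bands on 1.5% agarose quantified and normalized to GAPDH mRNA. Mean ± SD versus basal-medium control, one-way ANOVA.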

NHDF [7] = test: Upregulation of elastin mRNA expression in HDF at 100 uM after 48 hrs by RT-PCR analysis; type: functional, cell-based; conditions: Homo sapiens; procedure, shortened: as §4
NHDF [8] = test: Upregulation of COL1A1 mRNA expression in HDF at 29.2 uM after 48 hrs by RT-PCR analysis relative to control; type: functional, Homo sapiens; procedure, shortened: as §1
NHDF [9] = test: Upregulation of elastin mRNA expression in HDF at 0.29 to 29.2 uM after 48 hrs by RT-PCR analysis; type: functional, cell-based; conditions: Homo sapiens; procedure, shortened: as §1
NHDF [10] = test: Inhibition of elastin mRNA expression in HDF at 0.29 to 29.2 uM after 48 hrs by RT-PCR analysis; type: functional, cell-based; conditions: Homo sapiens; procedure, shortened: as §1
NHDF [11] = test: Upregulation of COL1A1 mRNA expression in HDF at 0.29 to 29.3 uM after 48 hrs by RT-PCR analysis; type: functional, cell-based; conditions: Homo sapiens
Procedure, shortened: (§5)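 Primary dermal fibroblasts from surgical biopsies, collagenase-dissociated and grown in L15 with 10% FBS at 37 °C. Total RNA (1 μg) was reverse-transcribed with oligo dT. PCR ran 30 cycles and products were run on 1.5% agarose. Bands were quantified and normalized to GAPDH, giving fold over the basal-medium control as mean ± SD, with one-way ANOVA.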

NHDF [12] = test: Upregulation of […] mRNA expression in HDF at 0.29 uM after 48 hrs by RT-PCR analysis relative to control; type: functional, Homo sapiens; procedure, shortened: as §5
NHDF [13] = test: Upregulation of […] mRNA expression in HDF at 2.93 uM after 48 hrs by RT-PCR analysis relative to control; type: functional, Homo sapiens; procedure, shortened: as §5
NHDF [14] = test: Upregulation of COL5A1 mRNA expression in HDF at 2.93 uM after 48 hrs by RT-PCR analysis relative to control; type: functional, Homo sapiens; procedure, shortened: as §5
NHDF [15] = test: Upregulation of elastin mRNA expression in HDF at 0.29 to 29.3 uM after 48 hrs by RT-PCR analysis relative to control; type: functional, Homo sapiens; procedure, shortened: as §5
NHDF [16] = test: Inhibition of elastin mRNA expression in HDF at 0.29 to 29.3 uM after 48 hrs by RT-PCR analysis; type: functional, cell-based; conditions: Homo sapiens; procedure, shortened: as §5

## C[C@@H]1[C@H]2C[C@@]34COC(=O)[C@H]3C[C@H]3O[C@H]3[C@H]4[C@@]13C[C@H](c1ccoc1)O[C@H]3O2
NHDF [1]
  fold change (FC): 1.6
NHDF [2]
  fold change (FC): 2.1 - 2.5
NHDF [3]
  fold change (FC): 2.2
NHDF [4]
  fold change (FC): 2.7 - 3.2
NHDF [5]
  inhibition: inactive
Escherichia coli
  Activity: inactive
Bacillus sp.
  Activity: inactive
Candida albicans
  Activity: inactive
Nakaseomyces glabratus
  Activity: inactive

## O=C1O[C@H]([C@@H](O)CO)C(O)=C1O
NHDF [6]
  Activity: Active
NHDF [7]
  Activity: Active

## C[C@@H]1[C@H]2C[C@@]34COC(=O)[C@H]3CC=C[C@H]4[C@@]13C[C@H](c1ccoc1)O[C@H]3O2
NHDF [8]
  fold change (FC): 1.6
NHDF [9]
  Activity: Active
NHDF [10]
  inhibition: inactive

## C[C@]12C[C@H](c3ccoc3)OC(=O)[C@H]1CC[C@@]13COC(=O)C1=CC=C[C@H]32
NHDF [11]
  Activity: inactive
NHDF [12]
  fold change (FC): 2.5
NHDF [13]
  fold change (FC): 3.4
NHDF [14]
  fold change (FC): 2.5
NHDF [15]
  fold change (FC): 2.1 - 3.4
NHDF [16]
  inhibition: inactive
Escherichia coli
  Activity: inactive
Bacillus sp.
  Activity: inactive
Candida albicans
  Activity: inactive
Nakaseomyces glabratus
  Activity: inactive

Source: ChEMBL document CHEMBL4138180, “neo-Clerodane Diterpenoids from Salvia polystachya Stimulate the Expression of Extracellular Matrix Components in Human Dermal Fibroblasts” (2017)
